Compound activity: PubChem, Johns Hopkins Ion Channel Center
MrgX1 ag: human MrgX1 receptor agonism, primary screen; Q96LB2; MrgX1-HEK293 cells, Fluo-4 calcium fluorescence, agonist mode; hits give high values; B-score at 10 µM; 310,000 compounds, 0.44% hits;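 active means calcium response B-score plate-corrected fluorescence ratio at least 3 library SD, with starting fluorescence B-score inside 5 SD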
Target sequence (Q96LB2 whole entry, looked up): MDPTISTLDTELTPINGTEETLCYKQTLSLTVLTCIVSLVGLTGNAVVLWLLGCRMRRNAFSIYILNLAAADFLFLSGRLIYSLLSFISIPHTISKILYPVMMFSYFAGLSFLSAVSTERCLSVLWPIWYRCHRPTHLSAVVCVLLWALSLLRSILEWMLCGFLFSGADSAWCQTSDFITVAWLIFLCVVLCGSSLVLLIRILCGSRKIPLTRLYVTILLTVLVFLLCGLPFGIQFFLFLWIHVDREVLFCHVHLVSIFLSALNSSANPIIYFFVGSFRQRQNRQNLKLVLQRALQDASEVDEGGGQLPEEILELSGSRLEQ
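Material: MrgX1-expressing HEK293 cells / Dosing: compound as first of three additions / Incubation: overnight seeding, then 1 h dark dye loading / Signal: Fluo-4 NW calcium fluorescence / Evaluation: B-scored fluorescence response ratio / Benchmarks: positive and negative control wells on each plate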
MrgX1 antagonist: blocks BAM8-22 activation of human MrgX1 receptor | B-score at 10 µM | MRGX1-HEK293 calcium flux, Fluo-4, BAM8-22 antagonism; hits give low values | AID 588676 | 310,000 compounds, 1.3% hits;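 active means calcium-response B-score plate-corrected more than 3 library SD below zero, starting fluorescence within 5 deviations, no agonist response on first addition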;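 further: peak minus trough fluorescence over baseline after final BAM8-22 challenge near maximal dose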
MrgX1 allo act: human MrgX1 positive allosteric modulation, primary screen; 310,000 compounds, 0.63% hits; Q96LB2; AID 588675; MrgX1-HEK293, Fluo-4 calcium flux, FDSS; hits give high values; B-score at 10 µM;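 active means plate-corrected calcium response at least 3 library SD above typical, normal starting fluorescence, not activating the receptor alone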;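 further: compound read alongside a low EC10 to EC30 dose of BAM8-22 agonist; peak minus trough fluorescence over baseline measured at the second addition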
RGS4 block: human RGS4 inhibition | P49798 | HEK293 M3R/RGS4 inducible, Fluo-4 calcium flux; hits give high values; triggered by carbachol at its EC20 | B-score at 10 µM | 310,000 compounds, 0.45% hits | AID 463165;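 active means B-score, a plate-corrected calcium signal, over three deviations above library mean, with baseline fluorescence within five deviations of library mean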;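 further: RGS4 expression induced by doxycycline in cells with stable M3 receptor; B-score is computed from the integrated fluorescence ratio over baseline after carbachol; higher B-score means a larger calcium signal and so more RGS4 inhibition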
Target sequence (P49798 whole entry, looked up): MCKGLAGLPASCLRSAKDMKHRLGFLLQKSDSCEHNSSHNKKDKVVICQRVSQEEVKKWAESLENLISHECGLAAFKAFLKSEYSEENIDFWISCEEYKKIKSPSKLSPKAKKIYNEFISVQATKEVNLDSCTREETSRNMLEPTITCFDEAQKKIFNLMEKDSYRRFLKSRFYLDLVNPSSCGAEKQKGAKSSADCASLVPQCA
RGS4 pot: RGS4 potentiation or activation | HEK293 M3R/inducible RGS4, carbachol calcium flux Fluo4; hits give low values | B-score at 10 µM | 310,000 compounds, 0.92% hits | AID 463111;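 active means B-score of the integrated calcium signal more than 4 SD below the library mean, with starting fluorescence not abnormally high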;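 further: negative B-score means reduced calcium response which marks RGS4 activation or potentiation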
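Reagent: ECmax carbachol challenge; Test system: M3R-expressing HEK293 line, RGS4 induced by doxycycline; Schedule: overnight RGS4 induction, 30 min dye load 37 °C, 20 min compound RT; Detection: calcium dye Fluo4 fluorescence; Read-out: Agonist-evoked peak-minus-minimum fluorescence over baseline, integrated ratio, B score.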
Hits are given with their value; - = inactive; . = not tested or not shown. Only some compounds are listed: those with a hit (about 3.5% of all), similar ones and a draw of the others.

SMILES	MrgX1 ag	MrgX1 antagonist	MrgX1 allo act	RGS4 block	RGS4 pot
CC[C@H]1CC2CN3CCc4c([nH]c5c([C@H]6C[C@H]7[C@H](CC)CN(C)[C@@H](Cc8c6[nH]c6ccccc86)[C@H]7C(=O)OC)c(OC)ccc45)C(C(=O)OC)(C2)C13	-	-	-	8.78	-
O=C(Nc1nnc(CSCc2ccc(Cl)cc2)s1)c1cccc([N+](=O)[O-])c1	-	-9.5	-	-	-
O=C(CSc1ccc(Cl)cc1)Nc1cc(-c2nc3ncccc3o2)ccc1Cl	-	-	-	-	-
COc1ccc(/C=N/NC(=O)CN(Cc2ccccc2)S(=O)(=O)c2ccc3c(c2)OCCO3)cc1	-	-6.2	-	-	-
CN1/C(=C\C=Nc2ccc3ccccc3c2)C(C)(C)c2ccccc21	83	-	-	.	.
COc1ccc(C(=O)N/N=C/c2sc3ccccc3c2O)cc1	39.4	-	-	-	-
CSc1nnc(C)c(=O)n1COC(=O)c1ccc([N+](=O)[O-])cc1	-	-	12	-	-
O=C1NC(=S)N(C(=O)c2ccc(F)cc2)/C1=C/c1ccccc1	-	-5.5	-	-	-
COc1cc(-c2nc(C(=O)NCC3CCCO3)cc3c2[nH]c2ccccc23)cc(OC)c1OC (centres undefined)	-	-	-	-	-
COc1ccc2[nH]c3c(c2c1)CCN1C(=O)N([C@@H](C)C(=O)NCc2ccccc2OC)C(=O)[C@]31C	-	-	-	-	-
N#C/C(=C(/O)CSc1ncn[nH]1)c1nc2ccccc2[nH]1	-	-6.09	-	-	-
CCc1nc(SCC(=O)c2ccccc2)c2c(=O)n(C)c(=O)n(C)c2n1	-	-	-	-	-
Cc1c(C)c2ccc(OCC(=O)N3CCN(C(=O)C4COc5ccccc5O4)CC3)cc2oc1=O (centres undefined)	-	-	-	-	-7.2
COC(=O)Nc1ccc([N+](=O)[O-])cc1OC	-	-7.4	-	-	-
CCOC(=O)Cc1nnc2c(Nc3ccccc3F)nc3nonc3n12	-	-	-	-	-
CN(C)/N=C/C=C1\CCC/C(=C/c2cccs2)C1=O	-	-	9.4	-	-
CC(C)Nc1nc2ccccc2c(=O)[nH]1	-	-	-	-	-
Cc1cc2cccc(C)c2nc1SCC(=O)N(C)c1nc(-c2ccccc2)cs1	-	-	-	-	-
c1ccc(COc2ccc(OCCCNC3CCCC3)cc2)cc1	-	-	-	-	-
Cc1c(C(=O)OC(C)C(C)C[N+](C)(C)C)oc2ccccc12 (centres undefined)	-	-	-	-	-8.4
CC(C)NC(=O)NC(=O)COC(=O)c1c2c(nc3ccccc13)CCC2	-	-	-	-	-7
Cc1ccc(N2C3=C(C(=O)CC(C)(C)C3)C(c3cn(C)nc3C)C3=C2CC(C)(C)CC3=O)cc1	-	-6.6	-	-	-
CC1CCc2sc(C(=O)OC(C)C(=O)Nc3ncc(Cl)cc3Cl)cc2C1 (centres undefined)	-	-	-	-	-
C=C(C)c1ccccc1NC(=O)CCN1C(=O)c2ccccc2S1(=O)=O	-	-	-	-	-
CCN(C(=O)CN1C(=O)COc2ccc(S(=O)(=O)N3CCCCCC3)cc21)c1cccc(C)c1	38	-	-	-	-
SMILES	MrgX1 ag	MrgX1 antagonist	MrgX1 allo act	RGS4 block	RGS4 pot
Cc1ccc(S(=O)(=O)N2[C@@H](c3ccccc3F)C(C(=O)O)=CC[C@H]2c2cccc(C)c2)cc1	-	-	10.6	.	.
N/C(=N\OC(=O)c1ccoc1)c1ccc(Br)cc1	-	-	-	-	-
COc1ccccc1C(=O)NC(=Nc1nc2ccccc2o1)NC(=O)c1ccccc1OC	-	-	-	-	-7.21
CCN1C(=O)/C(=C2\SC(=S)N(c3c(C)n(C)n(-c4ccccc4)c3=O)C2=O)c2ccccc21	-	-	-	-	-
CCCCC(CCC(=O)Nc1ccn(-c2ccccc2)n1)C(=O)O (centres undefined)	-	-	-	-	-
CC(C)(C)C(=O)NC(=S)NNC(=O)c1ccc(-c2ccccc2)cc1	179	-	-	-	-7.5
CCOc1cc(CNC2CCCC2)c(Cl)cc1OCC(=O)Nc1ccccc1	-	-	-	-	-7.25
Cc1ccc(C2C3CN(C(C)C)CC=C3C(C#N)=C(N)C2(C#N)C#N)cc1 (centres undefined)	-	-	-	-	-7.08
COC(=O)C1=C(N)Oc2cc(C)n(Cc3cccnc3)c(=O)c2C1c1cc(OC)ccc1OC (centres undefined)	-	-	-	-	-
CCOc1cc(N2CCOCC2)c(OCC)cc1NC(=O)COC(=O)COc1ccc(C#N)cc1	-	-6.32	-	-	-
Cc1cc(C)n(Cc2ccc(C(=O)O)o2)n1	-	-	-	-	-
Nc1sc(-c2ccccc2)n[n+]1Cc1cccc2cccnc12	-	-4.7	-	-	-7.1
CC1(C(=O)NNC(=S)NCc2ccco2)CC1(Cl)Cl (centres undefined)	-	-4.7	-	-	-
CC(C)=CCC/C(C)=C/COc1ccc2ccc(=O)oc2c1	-	-	-	-	-
CSc1cccc(CN2CCN(CCc3ccccc3)C(CCO)C2)c1 (centres undefined)	-	-	-	-	-
CCC1CCCCN1CCCNC(=O)c1cn(CC)c2ccc(S(=O)(=O)N(C)C3CCCCC3)cc2c1=O (centres undefined)	-	-	-	-	-
CCC1=NN2C(=N)/C(=C\c3ccc(OCCOc4ccc(NC(C)=O)cc4)c(OC)c3)C(=O)N=C2S1	-	-	-	-	-
COc1ccc(-n2cccc2C=O)cc1	-	-	-	-	-
CC1CCN(CCCCOc2ccc(F)cc2)CC1	-	-	-	-	-
Cc1cc(NC(=O)c2c(Cl)c(C)nn2C)no1	-	-	-	-	-
CCOC(=O)N1CCN(S(=O)(=O)c2ccc(C(=O)N(CCCN(C)C)c3nc4c(C)c(C)ccc4s3)cc2)CC1	-	-	-	-	-
